Laboratory results as given in paper PMC8301577 (Clinical and Translational Science, 2021).
Values joined by “and” are separate entries in the source; they are usually repeats but may differ in a detail not shown here. Equal values may be shown once. “Also recorded” adds a separate entry of the source.

How the values were obtained:
Single-dose = format: in vivo, human; details: for CL: single oral dose 1 mg trandolapril, mean
healthy volunteers = test: Single-dose; format: in vivo, human
Outline: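 Healthy non-smoking volunteers (8 CES1 G143E heterozygotes, 11 noncarriers) fasted overnight, then took a single 1 mg oral test compound dose with 240 ml water and fasted until 4 h post-dose. The maximal post-dose reduction was taken; mean ± SD.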

[1] = Stability of QC samples in human plasma; format: physicochemical; details: autosampler 4°C for 48 h or 3 successive freeze (−20°C) and thaw cycles
Outline: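 Plasma QC samples held both analytes at 30, 300 and 1000 pg/ml, five replicates each. They were extracted by solid phase with deuterated internal standards and quantified by LC-MS/MS. Processed samples were tested after 48 h in the autosampler at 4°C, and QC samples after three freeze (−20°C)/thaw cycles, following FDA bioanalytical validation guidance.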

CES1 G143E = details: cells transfected with the variant; cited from earlier work
ACE = details: cited from earlier work
[2] = cited from earlier work
[3] = G/E, individual subjects (n=8), single oral dose 1 mg
[4] = G/G, individual subjects (n=11), single oral dose 1 mg
[5] = Mean ± SD (G/E), n=8, single oral dose 1 mg
[6] = Mean ± SD (G/G), n=11, single oral dose 1 mg

SMILES: CCOC(=O)[C@H](CCc1ccccc1)N[C@@H](C)C(=O)N1[C@H](C(=O)O)C[C@H]2CCCC[C@@H]21 [Trandolapril]
- CL (Single-dose; CES1 143G/E (n=8)): 1027.58 L/h
- CL (Single-dose; CES1 143G/G (n=11)): 893.90 L/h
- DBP Max reduction (healthy volunteers; [3]): 10 and 11 and 3 and 15 and 21 and 6 and 13
- Heart rate Max reduction (healthy volunteers; [3]): 20 and 11 and 17 and 7 and 3 and 4 and 18
- SBP Max reduction (healthy volunteers; [3]): 11 and 12 and 6 and 5 and 4 and 33
- DBP Max reduction (healthy volunteers; [4]): 19 and 23 and 8 and 30 and 5 and 14 and 7 and 15 and 13
- Heart rate Max reduction (healthy volunteers; [4]): 3 and −1 and 6 and 24 and 4 and −3 and 7 and 10 and 30 and 9
- SBP Max reduction (healthy volunteers; [4]): 32 and 23 and 10 and 16 and 12 and 7 and 5 and 11
- DBP Max reduction (healthy volunteers; [5]): 12 ± 6
- Heart rate Max reduction (healthy volunteers; [5]): 12 ± 7
- SBP Max reduction (healthy volunteers; [5]): 11 ± 9
- DBP Max reduction (healthy volunteers; [6]): 15 ± 7
- Heart rate Max reduction (healthy volunteers; [6]): 9 ± 10
- SBP Max reduction (healthy volunteers; [6]): 14 ± 8
- average maximum reduction of SBP in carriers less than in noncarriers (healthy volunteers; abstract, not statistically significant): ~ 22%
- changes in heart rate after trandolapril administration (healthy volunteers; noncarrier and carrier group): no significant changes
- time of maximal reduction of SBP and DBP after dosing (healthy volunteers; noncarrier group, single oral dose 1 mg): 6 to 8 h
- maximum reduction of DBP in carrier group as percent of noncarrier group (healthy volunteers; p = 0.26, not statistically significant): 80.0%
- maximum reduction of SBP in carrier group as percent of noncarrier group (healthy volunteers; p = 0.54, not statistically significant): 78.6%
- stability of processed and QC samples [1]: stable
- catalytic activity of CES1 G143E on trandolapril activation (CES1 G143E): abolished; also recorded: completely impaired

SMILES: C[C@H](N[C@@H](CCc1ccccc1)C(=O)O)C(=O)N1[C@H](C(=O)O)C[C@H]2CCCC[C@@H]21 [Trandolaprilat, trandolaprilat]
- decrease of Cmax in G143E carriers relative to noncarriers (Single-dose; 1 mg oral trandolapril, p = 0.17, not statistically significant): 20%
- decrease of AUC0–72 h in G143E carriers relative to noncarriers (Single-dose; 1 mg oral trandolapril, p = 0.33, not statistically significant): 15%
- CL (Single-dose; CES1 143G/E (n=8)): 9.96 L/h
- CL (Single-dose; CES1 143G/G (n=11)): 12.20 L/h
- Tmax (Single-dose; human, plasma, po, 1 mg): 6.7 h
- stability of processed and QC samples [1]: stable
- potency at inhibiting ACE relative to parent compound trandolapril (ACE): approximately eight times more potent

SMILES: CCOC(=O)[C@H](CCc1ccccc1)N[C@@H](C)C(=O)N1CCC[C@H]1C(=O)O [enalapril]
- difference of PK parameters between G143E carriers and controls ([2]; Danish volunteers, 6 carriers and 16 noncarriers): no significant difference

SMILES: C[C@H](N[C@@H](CCc1ccccc1)C(=O)O)C(=O)N1CCC[C@H]1C(=O)O [enalaprilat]
- decrease of AUC0‐∞ in G143E carriers ([2]; Finnish subjects, carriers = 10, noncarriers = 12, p = 0.049): 20%

SMILES: COC(=O)C(c1ccccc1)C1CCCCN1 (centres unmarked) [methylphenidate]
- mean AUC0‐∞ higher in G143E carriers than in controls ([2]; Danish volunteers, 6 carriers and 16 noncarriers, p < 0.0001): 152.4%

SMILES: CCOC(=O)[C@H](CCc1ccccc1)N[C@@H](C)C(=O)N1Cc2ccccc2C[C@H]1C(=O)O [quinapril]
- impact of G143E on PKs ([2]; Finnish subjects, carriers = 10, noncarriers = 12): no significant impact
